# Assay outcomes from PubChem BioAssay.
# In the library only some 4.5% were active in any assay of this set; here they are far more common.
# TAAR1 antagonist: human TAAR1 antagonists, primary screen, Fluo-8 calcium fluorescence, CHO RD-HGA16 cells; Trace amine-associated receptor 1 (Homo sapiens), Q96RJ0; 360,000 compounds, 1.5% hits; inhibition, % at 3 µM; antagonist;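 active = inhibition above a per-plate cutoff, the mean inhibition of test compounds on that plate plus 3 SD, cut at about 49% in these data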;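 also: 0% = DMSO plus EC80 beta-PEA response and 100% = DMSO alone without agonist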
# Target sequence (Q96RJ0 whole entry, looked up): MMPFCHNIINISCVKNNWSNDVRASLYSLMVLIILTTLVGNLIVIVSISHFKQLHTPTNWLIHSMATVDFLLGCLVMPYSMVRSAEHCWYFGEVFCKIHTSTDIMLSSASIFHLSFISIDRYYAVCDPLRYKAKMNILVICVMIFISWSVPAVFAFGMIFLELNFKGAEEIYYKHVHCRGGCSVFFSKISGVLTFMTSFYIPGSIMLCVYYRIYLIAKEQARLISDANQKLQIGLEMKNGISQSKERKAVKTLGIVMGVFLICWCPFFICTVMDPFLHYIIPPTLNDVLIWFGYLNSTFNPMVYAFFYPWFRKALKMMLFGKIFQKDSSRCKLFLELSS
#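 Test system: CHO RD-HGA16 cells bearing hTAAR1 | Reagent: β-PEA, EC80 | Compound dosing: 3 µM, single point | Schedule: Dye loading 75 min at 37 °C, then 30 min room temperature | Signal: Calcium fluorescence with Fluo-8 | Evaluation: Percent inhibition of PEA-evoked calcium signal, max/basal emission ratio | Control set: DMSO-only wells and EC80 β-PEA-stimulated wells | Repeats: Singlicate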
# TAAR1 ag: human TAAR1 agonists, primary screen, Fluo-8 calcium fluorescence, CHO RD-HGA16 cells. vehicle wells 0%, saturating PEA agonist 100%. AID 624467, 2012. 360,000 compounds, 0.99% hits. activation, % at 3 µM. Trace amine-associated receptor 1 (Homo sapiens), Q96RJ0;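 active = activation above the mean activation of all test compounds in the run plus 3 SD, cut at about 38% in these data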
#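 System: CHO-derived RD-HGA16 cells with stable Gα16 and human TAAR1 / Times: 17-24 h plating, Fluo-8 75 min 37 °C, 30 min RT / Technique: calcium-sensitive Fluo-8 signal, excitation 470-495, emission 515-575 nm / Measure: % activation relative to PEA EC100 response / Benchmarks: DMSO and PEA EC100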
# OX1R antag-1: OX1R (HCRTR1) antagonists, primary screen, fluorescence, CHO/OX1R cells, Fluo-8 calcium, orexin A; Fluo-8 calcium fluorescence; inhibition, % at 5 µM; 330,000 compounds, 0.43% hits;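 active = inhibition above its plate's threshold, mean inhibition of all tested compounds on the plate plus 3 SD, cut at about 37% in these data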;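 also: 0% = orexin A challenge wells and 100% = SB-334867-A antagonist wells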
# GPR7 antag: GPR7 receptor antagonists, primary screen, cell-based, fluorescence, single concentration. AID 1861, 2009. 290,000 compounds, 1.1% hits. GPR7-expressing cells, fluorescence antagonist assay. Neuropeptides B/W receptor type 1 (Homo sapiens), P48145. inhibition, % at 4.4 µM; in the data active = inhibition above about 16%, passing the limit was not always enough;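 also: cells stimulated with the agonist NPW; 0% = agonist with vehicle and 100% = vehicle without agonist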
# Target sequence (P48145 whole entry, looked up): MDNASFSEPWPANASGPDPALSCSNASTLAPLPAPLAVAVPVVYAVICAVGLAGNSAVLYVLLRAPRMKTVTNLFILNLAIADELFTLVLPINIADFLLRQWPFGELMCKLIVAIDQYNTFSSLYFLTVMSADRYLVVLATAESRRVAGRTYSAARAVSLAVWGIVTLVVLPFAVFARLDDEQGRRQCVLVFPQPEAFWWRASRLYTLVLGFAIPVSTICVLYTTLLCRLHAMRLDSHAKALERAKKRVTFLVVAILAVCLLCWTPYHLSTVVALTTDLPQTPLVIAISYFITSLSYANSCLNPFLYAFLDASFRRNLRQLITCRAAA
# OX1R antag-2: antagonists of human orexin 1 receptor (OX1R); OX1R-expressing cells, FRET antagonist read-out; AID 485270, 2010; Orexin/Hypocretin receptor type 1 (Homo sapiens), O43613; 330,000 compounds, 1.8% hits; inhibition, % at 6.6 µM; in the data active = inhibition mostly above about 38%, no sharp cut-off; inactive = mostly below about 40%;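 also: 0% = agonist challenge alone and 100% = reference antagonist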
# CHO parental Ca: ATP-evoked calcium signal inhibitors, parental CHO, primary screen, counter-screen for OX1R antagonist project, cell-based, fluorescence, Fluo-8 calcium dye; AID 463079, 2010; 330,000 compounds, 0.63% hits; inhibition, % at 5.6 µM; parental CHO-K1, ATP-induced calcium, Fluo-8 fluorescence;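 active = inhibition above that plate's mean sample inhibition plus 3 SD, cut at about 26% in these data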;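 also: 0% = ATP-challenged DMSO wells and 100% = DMSO wells without ATP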
#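 Measured by: calcium-sensitive Fluo-8 fluorescence / Test system: CHO parental line / Controls: ATP-challenged DMSO wells low, unchallenged DMSO wells high / Measure: % inhibition / Compound: single nominal dose of 5.6 µM per compound / Replicates: single well per compound, no replicates / Reagent: ATP as calcium-mobilizing challenge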
# An asterisk follows results filed as active; . = not tested or not shown.
SMILES,TAAR1 antagonist,TAAR1 ag,OX1R antag-1,GPR7 antag,OX1R antag-2,CHO parental Ca
CC1(c2ccc(OC(F)F)cc2)NC(=O)N(CC(=O)Nc2cccc(S(N)(=O)=O)c2)C1=O (stereo not drawn),-11.8,1.8,-1.6,-12.7,10.0,5.1
Cc1c(Cl)c([N+](=O)[O-])nn1CCCC(=O)N1CCN(c2ccccc2)CC1,8.0,2.1,-18.8,-1.4,9.9,-16.8
Cc1ccc2ccccc2[n+]1CCCS(=O)(=O)[O-],0.3,8.1,-4.9,-7.7,8.1,-3.6
CCn1c(=O)c(C(=O)NNC(=O)c2ccccc2)c(O)c2ccccc21,-1.2,38.0*,-12.4,4.6,52.9,-5.9
COc1ccc(N2CCN(C(=O)CSc3nc4ccccc4c(=O)[nH]3)CC2)cc1,-8.4,-1.9,-20.9,-8.3,31.1,-11.9
O=C(CCc1nnc(C2CCCCC2)o1)N1CCN(c2ccccc2F)CC1,-22.6,0.7,-23.7,-9.8,21.9,45.9*
COc1cc(C(=S)N2CCOCC2)cc(OC)c1OC(=O)c1ccccc1[N+](=O)[O-],12.8,18.4,-14.9,-11.9,33.5*,-22.4
O=C(O)[C@H]1CCCC[C@H]1C(=O)Nc1ccc(S(=O)(=O)N2CCOCC2)cc1,-10.4,0.8,-10.0,-11.5,20.7,-4.7
NC(=O)C(=O)N/N=C/c1c2ccccc2cc2ccccc12,4.0,0.3,-6.2,9.3,82.0*,-14.4
O=C(Nc1cc(Cl)ccc1N1CCCC1)C1=COCCO1,2.1,0.5,-14.2,.,7.6,-22.1
CC1C/C(=C/c2ccncc2)C(=O)/C(=C/c2ccncc2)C1 (stereo not drawn),-5.5,-0.3,-5.9,24.4*,32.6,13.5
Cn1nc(C(=O)NCc2ccc(F)cc2)c2ccccc2c1=O,-4.5,4.6,-27.8,1.8,15.4,-12.5
CCOc1ccc2nc(NC(=O)c3ccccn3)sc2c1,16.8,6.0,11.5,-4.0,47.2,6.8
C[C@@H]1CN([C@@H](C)CO)C(=O)CCCn2nncc2CO[C@H]1CN(C)S(=O)(=O)c1ccccc1F,2.4,0.4,.,.,.,.
COc1cccc(Cn2nnc(C(=O)Nc3cc(Cl)ccc3OC)c2N)c1,2.0,0.5,12.7,4.7,42.0*,30.4*
CC(=O)Nc1cccc(-c2nc3ccc(NC(C)=O)cc3s2)c1,3.0,2.2,-7.8,-6.7,18.7,-11.1
Cc1cc(C)c(O)c(-c2cc(C(=O)Nc3ccc(S(=O)(=O)N4CCOCC4)cc3)[nH]n2)c1,37.5,14.8,40.1,-13.5,24.0,34.3*
Cc1[nH]nc2c1C(c1ccc(Br)cc1)N(Cc1ccccc1)C2=O (stereo not drawn),-15.5,3.2,.,.,.,.
Cc1ccccc1NC(=O)c1nn(C)c(C(=O)Nc2ccccc2C)c1[N+](=O)[O-],2.6,6.9,-9.3,-6.2,8.0,-14.1
O=C(OCCNc1nc(-c2ccccc2)nc2ccccc12)c1cccnc1,40.8,7.8,-20.8,-8.2,47.5*,-5.4
O=C(CNC(=O)c1nc[nH]c1C(=O)N1CCc2ccccc2C1)OCc1ccccc1,61.9*,21.0,-17.3,-10.9,32.8,-15.7
O=[N+]([O-])c1ccc(N2CCN(C(=S)NC3CCCCC3)CC2)cc1,52.3*,10.1,48.8*,-0.9,63.8,32.6*
O=C(OCCNc1nc(-c2ccccc2)nc2ccccc12)c1ccncc1,26.3,10.0,6.7,1.6,57.3*,-4.4
O=[N+]([O-])c1ccc2nc(/C=C/c3ccc(Cl)cc3)[nH]c2c1,53.0*,3.8,13.0,13.2,76.6*,29.4*
O=C(/C=C/c1ccc([N+](=O)[O-])cc1)OCC(=O)N1CCOCC1,1.6,0.6,4.1,.,69.7*,-0.5
SMILES,TAAR1 antagonist,TAAR1 ag,OX1R antag-1,GPR7 antag,OX1R antag-2,CHO parental Ca
COc1cccc(CNC(=O)c2ccc(CS(=O)(=O)Cc3ccccc3C)o2)c1,-8.6,7.0,-10.4,-8.8,12.4,-5.5
CC(C)(C)CC(C)(C)c1ccc(O)c(Cc2ccc(Cl)cc2Cl)c1,-22.2,0.7,.,.,.,.
N#C/C(=C\c1ccc(O)cc1)c1nc2ccccc2o1,22.5,14.6,-4.3,-2.7,24.3,-2.4
COc1ccc(C)cc1NC(=O)C1CCCCN1S(=O)(=O)c1ccccc1 (stereo not drawn),2.6,21.9,34.7,.,65.9*,-27.8
CC1Oc2ccccc2N(CC(=O)NCC2CCCO2)C1=O (stereo not drawn),9.1,1.6,-14.3,-9.2,1.8,-5.5
N#Cc1cc([N+](=O)[O-])ccc1NC(=O)COC(=O)CN1C(=O)C2CCCCC2C1=O (stereo not drawn),7.1,2.4,-21.9,.,43.5*,-16.5
CC(C)(C)c1ccc(-n2nc(C#N)c(Cl)cc2=O)cc1,97.2*,12.8,.,84.5*,.,.
O=C(N[C@@H](Cc1ccccc1)C(=O)OCc1ccccc1)c1nc[nH]c1C(=O)N1CCN(c2ccccc2)CC1,52.1*,11.8,19.0,.,8.3,27.1
CCN1C[C@@H]2[C@@H]3C(=O)N(C)C(=O)[C@@H]3[C@](CC)(C1=O)N2C(=O)c1ccc(C)cc1,15.1,2.9,.,.,.,.
CC(=O)Nc1nc(-c2ccc3c(c2)CCN3C(=O)C2CC2)c(C)s1,-10.9,1.9,-10.9,-4.8,47.7*,-10.4
CN(C(=O)c1cccc(NC(=O)Cc2ccc(NC(=O)C3CCCN(C(=O)C4CCCCC4)C3)cc2)c1)C1CCC1 (stereo not drawn),-14.9,-1.4,.,.,.,.
COc1ccc2cc3cc(C(=O)NCCCN4CCC(C)CC4)oc3nc2c1,.,.,-18.9,-12.9,46.3*,-3.6
O=C(NCc1ccccn1)Nc1cc(Cl)cc(Cl)c1,3.2,11.8,2.6,25.2,7.6,28.5*
O=c1c2ccccc2c(C=Nc2cccc(S(=O)(=O)NCc3ccco3)c2)c(O)n1-c1ccc(Cl)cn1,12.4,2.2,3.6,-5.9,65.7*,-7.4
CO[C@@H]1CN(C)C(=O)c2cc(NC(=O)NC3CCCCC3)ccc2OC[C@@H](C)N(CC2CCOCC2)C[C@@H]1C,-19.7,4.3,.,.,.,.
CC(C)c1ccc(NC(=O)CCNS(=O)(=O)c2cccc3nsnc23)cc1,13.3,7.2,-3.6,-8.8,13.9,-9.2
CSCc1cccc(C(=O)OC(C)C(=O)Nc2c(C)n(C)n(-c3ccccc3)c2=O)c1 (stereo not drawn),-11.2,4.0,-18.7,.,1.7,-18.7
CCn1c(SCc2nc3ccccc3c(=O)[nH]2)nnc1-c1cccnc1,2.1,7.8,-2.9,-11.5,-2.8,-1.0
COc1ccc(N(C)S(=O)(=O)c2cccc(C(=O)NC3CCCCCC3)c2)cc1,-16.1,-2.1,-29.3,42.7*,18.9,-19.5
